Publication PMC10530161 (Bioorganic & medicinal chemistry, 2023)
Entries after “also recorded” stand apart in the source; their conditions may differ.

Experiments:
[1] = Mouse liver microsomal intrinsic clearance; assay type: in vitro ADME; details: for CLint scaled: mouse, liver microsomes, Intrinsinc Clearance mCLINT
Method in brief: (§1)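 Intrinsic clearance was measured in human or mouse liver microsomes, depending on the line. Predicted hepatic clearance was then calculated from each species' intrinsic clearance using the well-stirred organ clearance model, with binding terms excluded. The work was done externally as in vitro DMPK studies.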

[2] = Human liver microsomal intrinsic clearance; assay type: in vitro ADME; details: for CLint scaled: human, liver microsomes, Intrinsinc Clearance hCLINT
Method in brief: as §1

[3] = system: SW620 colorectal cancer cells which overexpress claudin-1; assay: Cell survival assay in SW620 cells, single concentration 25 μM; assay type: cell-based; details: for activity in SW620 cell survival assay: SW620 cells, initial SAR survey at 25 μM; for inhibition at 25 µM: Homo sapiens, SW-620, read-out: % inhibition at 25 uM
CYP2D6 = CYP2D6 (Homo sapiens, UniProt P10635); assay: CYP inhibition, CYP2D6; assay type: in vitro ADME
CYP2D6, sequence (P10635 whole entry): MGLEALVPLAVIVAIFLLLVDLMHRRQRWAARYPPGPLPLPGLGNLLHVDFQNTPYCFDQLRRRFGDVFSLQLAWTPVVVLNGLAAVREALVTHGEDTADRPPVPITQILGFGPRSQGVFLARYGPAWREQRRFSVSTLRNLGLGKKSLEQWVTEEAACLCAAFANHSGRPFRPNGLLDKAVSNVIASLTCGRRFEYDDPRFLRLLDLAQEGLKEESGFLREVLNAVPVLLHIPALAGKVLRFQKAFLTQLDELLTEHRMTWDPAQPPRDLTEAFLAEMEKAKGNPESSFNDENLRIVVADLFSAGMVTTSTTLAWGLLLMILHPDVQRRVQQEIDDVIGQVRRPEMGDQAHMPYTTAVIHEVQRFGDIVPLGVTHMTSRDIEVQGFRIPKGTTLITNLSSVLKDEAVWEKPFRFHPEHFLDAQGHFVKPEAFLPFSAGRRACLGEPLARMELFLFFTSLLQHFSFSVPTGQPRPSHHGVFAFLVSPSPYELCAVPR

CYP3A4 = CYP3A4 (Homo sapiens, UniProt P08684); assay: CYP inhibition, CYP3A4; assay type: in vitro ADME
CYP3A4, sequence (P08684 whole entry): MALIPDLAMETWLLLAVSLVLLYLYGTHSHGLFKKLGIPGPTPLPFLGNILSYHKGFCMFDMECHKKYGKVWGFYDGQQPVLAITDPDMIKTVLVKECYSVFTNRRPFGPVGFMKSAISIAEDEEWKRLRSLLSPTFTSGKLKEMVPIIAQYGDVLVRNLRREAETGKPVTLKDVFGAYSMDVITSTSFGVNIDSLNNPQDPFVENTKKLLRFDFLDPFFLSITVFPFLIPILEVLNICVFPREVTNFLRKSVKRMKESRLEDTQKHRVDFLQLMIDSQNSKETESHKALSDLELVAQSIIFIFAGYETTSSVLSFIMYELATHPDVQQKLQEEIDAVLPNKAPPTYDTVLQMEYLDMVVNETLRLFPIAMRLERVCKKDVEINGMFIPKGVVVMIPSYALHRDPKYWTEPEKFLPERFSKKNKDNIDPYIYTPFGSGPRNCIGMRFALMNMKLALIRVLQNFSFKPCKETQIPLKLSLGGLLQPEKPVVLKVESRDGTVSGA

IEC-6 cells = assay: General cytotoxicity, dose response in normal IEC-6 cells; assay type: cell-based; details: control for general cytotoxicity
CYP2C19 = CYP2C19 (Homo sapiens, UniProt P33261); assay: CYP inhibition, CYP2C19; assay type: in vitro ADME
CYP2C19, sequence (P33261 whole entry): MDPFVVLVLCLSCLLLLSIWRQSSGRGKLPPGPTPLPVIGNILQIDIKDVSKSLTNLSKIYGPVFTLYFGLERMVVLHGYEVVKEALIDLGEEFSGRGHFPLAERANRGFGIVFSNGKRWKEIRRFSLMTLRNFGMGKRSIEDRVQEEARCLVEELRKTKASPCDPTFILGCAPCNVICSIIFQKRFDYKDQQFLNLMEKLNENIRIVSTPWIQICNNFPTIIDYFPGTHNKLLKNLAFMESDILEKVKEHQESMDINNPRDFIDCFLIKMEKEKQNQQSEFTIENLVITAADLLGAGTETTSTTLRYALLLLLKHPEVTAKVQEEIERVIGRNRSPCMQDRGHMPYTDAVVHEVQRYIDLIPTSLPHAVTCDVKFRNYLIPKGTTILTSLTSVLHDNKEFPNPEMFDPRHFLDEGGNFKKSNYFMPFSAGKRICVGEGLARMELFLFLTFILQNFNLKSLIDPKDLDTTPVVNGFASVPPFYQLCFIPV

colorectal cancer = details: in vivo mouse model; cited from earlier work
SW620 cells = assay: Dose response assay in SW620 cells; assay type: cell-based; details: starting at 12.5 μM

CLint scaled [1]	CLint scaled [2]	SMILES	inhibition at 25 µM [3]	other results
42.7 mL/min/kg	27.8 mL/min/kg	COc1cc2ccccc2cc1C(=O)NC(=S)Nc1ccc(-c2nc3ccccc3[nH]2)cc1 [compound 10]		stability in mouse liver microsomes [1]: moderate stability; stability in human liver microsomes [2]: moderate stability
< 20 mL/min/kg	< 20 mL/min/kg	COc1cc2ccccc2cc1C(=O)NC(=S)Nc1ccc(-c2nc3ccccc3o2)cc1 [compound 11]		stability in mouse liver microsomes [1]: stable; stability in human liver microsomes [2]: stable; activity in SW620 cell survival assay [3]: not active
		COc1cc2ccccc2cc1C(=O)NC(=S)Nc1ccc(-c2nc3ccccc3o2)cn1 [compound 12]		activity in SW620 cell survival assay [3]: not active
		COc1cc2ccccc2cc1C(=O)NC(=S)Nc1ccc(-c2nc3ccccc3s2)cc1 [compound 13]		activity in SW620 cell survival assay [3]: not active
		COc1cc2ccccc2cc1C(=O)NC(=S)Nc1ccc(-c2nc3ccccc3s2)cn1 [compound 14]		activity in SW620 cell survival assay [3]: not active
57.8 mL/min/kg	125 mL/min/kg	COc1cc2ccccc2cc1C(=O)NC(=S)Nc1ccc(-c2ncc[nH]2)cc1 [compound 15]		stability in mouse liver microsomes [1]: moderately stable; inhibition at 10 µM (CYP2D6): < 50%; stability in human liver microsomes [2]: instability; inhibition at 10 µM (CYP3A4): < 50%; concentration at which cytotoxicity was shown (IEC-6 cells): 12.5 µM; inhibition at 10 µM (CYP2C19): < 50%
37.7 mL/min/kg	202 mL/min/kg	COc1cc2ccccc2cc1C(=O)NC(=S)Nc1ccc(-c2nccs2)cc1 [compound 16]		stability in mouse liver microsomes [1]: moderately stable; stability in human liver microsomes [2]: instability
38.2 mL/min/kg	< 20 mL/min/kg	COc1cc2ccccc2cc1C(=O)NC(=S)Nc1ccc(-c2nnco2)cc1 [compound 18]		stability in mouse liver microsomes [1]: moderate stability; inhibition at 10 µM (CYP2D6): < 50%; stability in human liver microsomes [2]: regained the stability; inhibition at 10 µM (CYP3A4): < 50%; inhibition at 10 µM (CYP2C19): < 50%
46.2 mL/min/kg	< 20 mL/min/kg	COc1cc2ccccc2cc1C(=O)NC(=S)Nc1ccc(-c2ncon2)cc1 [compound 19]	18.4%	stability in mouse liver microsomes [1]: moderate stability; stability in human liver microsomes [2]: regained the stability; activity in SW620 cell survival assay [3]: inactive
		COc1cc2ccccc2cc1C(=O)Nc1ccc(-c2nc3ccccc3s2)cc1 [compound 20]	42.3%	
		COc1cc2ccccc2cc1C(=O)NC(=S)Nc1ccc(-c2cscn2)cc1 [compound 21]	29%	
		COc1cc2ccccc2cc1C(=O)Nc1ncc(C(F)(F)F)s1 [compound 22]	17.6%	
236 mL/min/kg	67.8 mL/min/kg	COc1cc2ccccc2cc1C(=O)NC(=O)Nc1ccc(-c2nc3ccccc3[nH]2)cc1 [compound 23]	90.8%	
		COc1cc2ccccc2cc1C(=O)NC(=O)Nc1ccc(-c2nc3ccccc3o2)cc1 [compound 24]	0%	
		COc1cc2ccccc2cc1C(=O)NC(=O)Nc1ccc(-c2nc3ccccc3s2)cc1 [compound 25]	0%	
		COc1cc2ccccc2cc1C(=O)NC(=O)Nc1ccc(-c2nnco2)cc1 [compound 26]	23.8%	
43.5 mL/min/kg	92.8 mL/min/kg	COc1cc2ccccc2cc1C(=O)NC(=O)Nc1ccc(-c2cscn2)cc1 [compound 27]	42.6%	
53.4 mL/min/kg	32.4 mL/min/kg	O=C(NC(=S)Nc1ccc(-c2nc3ccccc3o2)cc1)c1ccc2ccccc2c1 [compound 28]	76.4%	stability in mouse liver microsomes [1]: moderate stability; stability in human liver microsomes [2]: moderate stability; activity in in vivo model of colorectal cancer (colorectal cancer): active; also recorded: antitumor and chemosensitizer activities; % cell survival (SW620 cells): < 50%; activity in SW620 cell survival assay [3]: active
365 mL/min/kg	86.3 mL/min/kg	O=C(NC(=O)c1ccc2ccccc2c1)Nc1ccc(-c2nc3ccccc3[nH]2)cc1 [compound 29]	12.7%	
		CCOc1cc2ccccc2cc1C(=O)NC(=S)Nc1ccc(-c2nc3ccccc3o2)cc1 [compound 30]	0%	
		CCOc1cc2ccccc2cc1C(=O)NC(=S)Nc1ccc(-c2nc3ccccc3s2)cc1 [compound 31]	13%	
		CC(C)Oc1cc2ccccc2cc1C(=O)NC(=S)Nc1ccc(-c2nc3ccccc3o2)cc1 [compound 32]	17.2%	
		COc1cc2c(OC)cccc2cc1C(=O)NC(=S)Nc1ccc(-c2nc3ccccc3[nH]2)cc1 [compound 33]	37.6%	
		COc1cc2c(OC)cccc2cc1C(=O)NC(=S)Nc1ccc(-c2nc3ccccc3s2)cc1 [compound 34]	15.8%	
		O=C(NC(=S)Nc1ccc(-c2nc3ccccc3[nH]2)cc1)c1ccc2cccnc2c1 [compound 35]	0%	
		O=C(NC(=S)Nc1ccc(-c2nc3ccccc3o2)cc1)c1ccc2cccnc2c1 [compound 36]	0%	
		O=C(NC(=S)Nc1ccc(-c2ncco2)cc1)c1ccc2cccnc2c1 [compound 37]	1.4%	
139 mL/min/kg	< 20 mL/min/kg	O=C1c2ccccc2CCN1C(=S)Nc1ccc(-c2nc3ccccc3o2)cc1 [compound 38]		
		O=C1c2ccccc2CCN1C(=S)Nc1ccc(-c2ncco2)cc1 [compound 39]	0.9%	
		COc1ccccc1NC(=O)Nc1ccc(-c2nc3ccccc3[nH]2)cc1 [compound 40]	23.8%	
